# Calls of active or inactive are those of the source. The calls are words filed in the database; no cut-off is given here.
# How the values were obtained:
# Aspergillus fumigatus [1] = test: Induction of change in allergen Asp F4 protein level in iTRAQ114 labelled secreted fraction of drug-resistant Aspergillus fumigatus EMFR-S678P at 0.12 ug/ml after 24 hrs in YPD medium by MS (MS/MS) analysis relative to control; type: functional, organism-based
# In short: (§1)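 Conidia at 1 × 10⁵/ml were grown at 37°C, shaking at 225 rpm, in YPD with or without 0.12 μg/ml caspofungin for 24 or 48 h. The culture filtrate was kept as the secreted fraction. Mycelia were lysed by French press in HEPES/glycerol/EDTA/PMSF/DTT buffer, and the 5,000 × g pellet was washed to give CW/PM. Proteins were reduced, alkylated and trypsin-digested at 37°C overnight, then iTRAQ-labelled and run by 2D LC-MS/MS. Ratios are the median of unique-peptide ratios, median-normalized, versus the no-drug control.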
# Aspergillus fumigatus [2] = test: Induction of change in Class III chitinase ChiA1 protein level in iTRAQ114 labelled cell wall fraction of drug-susceptible Aspergillus fumigatus KU80 delta-akuB at 0.12 ug/ml after 24 hrs in YPD medium by MS (MS/MS) analysis relative to control; type: functional; in short: as §1
# Aspergillus fumigatus [3] = test: Induction of change in GNAT family acetyltransferase, putative protein level in iTRAQ-118 labelled cell wall fraction of drug-resistant Aspergillus fumigatus EMFR-S678P at 0.12 ug/ml after 24 hrs in YPD medium by MS (MS/MS) analysis relative to control; type: functional, organism-based; in short: as §1
# Aspergillus fumigatus [4] = test: Induction of change in NAP family protein level in iTRAQ-118 labelled cell wall fraction of drug-susceptible Aspergillus fumigatus KU80 delta-akuB at 0.12 ug/ml after 24 hrs in YPD medium by MS (MS/MS) analysis relative to control; type: functional
# In short: (§2)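 Conidia at 1 × 10⁵/ml grown shaking at 37°C in YPD with or without 0.12 μg/ml caspofungin; mycelia filtered at 24 or 48 h. Secreted fraction taken from the filtrate; cell wall/plasma membrane pellet recovered after French-press lysis and a 5,000 × g spin. Proteins trypsin-digested and iTRAQ-labelled, drug vs no-drug channels at each time, then 2D LC-MS/MS. Protein ratio is the median of ratios from uniquely assigned peptides after median normalization.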
# Aspergillus fumigatus [5] = test: Induction of change in 60s ribosomal protein l2 gene expression in drug-susceptible Aspergillus fumigatus KU80 delta-akuB at 0.12 ug/ml after 24 hrs in YPD medium by microarray analysis relative to control; type: functional
# In short: (§3)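 Mycelia grown in YPD ± 0.12 μg/ml caspofungin (1 × 10⁵ conidia/ml, 37°C, shaking) and harvested at 24 or 48 h. Total RNA extracted, DNase-treated and quality-checked; 2 μg labelled per TIGR SOP M007 and hybridized to whole-genome arrays. Three independent experiments with dye flip (6 replicates); drug vs untreated fold change.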
# Aspergillus fumigatus [6] = test: Induction of change in ATP citrate lyase, subunit 1, putative protein level in iTRAQ114 labelled secreted fraction of drug-resistant Aspergillus fumigatus EMFR-S678P at 0.12 ug/ml after 24 hrs in YPD medium by MS (MS/MS) analysis relative to control; type: functional; in short: as §1
# Aspergillus fumigatus [7] = test: Induction of change in 40S ribosomal protein S3Ae protein level in iTRAQ114 labelled cell wall fraction of drug-resistant Aspergillus fumigatus EMFR-S678P at 0.12 ug/ml after 24 hrs in YPD medium by MS (MS/MS) analysis relative to control; type: functional; in short: as §1
# Aspergillus fumigatus [8] = test: Induction of change in glucosamine-fructose-6-phosphate aminotransferase protein level in iTRAQ-118 labelled cell wall fraction of drug-resistant Aspergillus fumigatus EMFR-S678P at 0.12 ug/ml after 24 hrs in YPD medium by MS (MS/MS) analysis relative to control; type: functional, organism-based; in short: as §1
# Aspergillus fumigatus [9] = test: Induction of change in 14-alpha sterol demethylase Cyp51A protein level in iTRAQ-118 labelled cell wall fraction of drug-resistant Aspergillus fumigatus EMFR-S678P at 0.12 ug/ml after 24 hrs in YPD medium by MS (MS/MS) analysis relative to control; type: functional, organism-based; in short: as §1
# Aspergillus fumigatus [10] = test: Induction of change in IgE-binding gene expression in drug-susceptible Aspergillus fumigatus KU80 delta-akuB at 0.12 ug/ml after 48 hrs in YPD medium by microarray analysis relative to control; type: functional; in short: as §3
# Aspergillus fumigatus [11] = test: Induction of change in pyruvate decarboxylase PdcA, putative protein level in iTRAQ-118 labelled cell wall fraction of drug-resistant Aspergillus fumigatus EMFR-S678P at 0.12 ug/ml after 24 hrs in YPD medium by MS (MS/MS) analysis relative to control; type: functional, organism-based; in short: as §1
# Aspergillus fumigatus [12] = test: Induction of change in cytochrome b5, putative protein level in iTRAQ114 labelled secreted fraction of drug-resistant Aspergillus fumigatus EMFR-S678P at 0.12 ug/ml after 24 hrs in YPD medium by MS (MS/MS) analysis relative to control; type: functional; in short: as §1
# Aspergillus fumigatus [13] = test: Induction of change in mitochondrial hypoxia responsive domain protein level in iTRAQ121 labelled cell wall fraction of drug-susceptible Aspergillus fumigatus KU80 delta-akuB at 0.12 ug/ml after 48 hrs in YPD medium by MS (MS/MS) analysis relative to control; type: functional
# In short: (§4)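 Conidia (1 × 10⁵/ml) grown in YPD, 37°C, 225 rpm, ± 0.12 μg/ml caspofungin; filtrate taken as secreted fraction, French-press lysate 5,000 × g pellet as cell wall/plasma membrane. Trypsin digests 8-plex iTRAQ-labelled (drug-free channels as references), pooled, 2D-chromatography, MS/MS. Median-normalized; protein ratio = median of unique-peptide ratios, log2 normalized.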
# Aspergillus fumigatus [14] = test: Induction of change in phosphoglycerate kinase PgkA, putative protein level in iTRAQ-116 labelled secreted fraction of drug-susceptible Aspergillus fumigatus KU80 delta-akuB at 0.12 ug/ml after 48 hrs in YPD medium by MS (MS/MS) analysis relative to control; type: functional; in short: as §4
# Aspergillus fumigatus [15] = test: Induction of change in Ribosomal protein S13p/S18e protein level in iTRAQ114 labelled cell wall fraction of drug-susceptible Aspergillus fumigatus KU80 delta-akuB at 0.12 ug/ml after 24 hrs in YPD medium by MS (MS/MS) analysis relative to control; type: functional; in short: as §2
# Aspergillus fumigatus [16] = test: Induction of change in hypothetical protein locus AFUA_5G14680 level in iTRAQ-116 labelled secreted fraction of drug-susceptible Aspergillus fumigatus KU80 delta-akuB at 0.12 ug/ml after 48 hrs in YPD medium by MS (MS/MS) analysis relative to control; type: functional; in short: as §4
# Aspergillus fumigatus [17] = test: Induction of change in GNAT family acetyltransferase, putative protein level in iTRAQ-118 labelled cell wall fraction of drug-susceptible Aspergillus fumigatus KU80 delta-akuB at 0.12 ug/ml after 24 hrs in YPD medium by MS (MS/MS) analysis relative to control; type: functional; in short: as §2
# Aspergillus fumigatus [18] = test: Induction of change in ribosomal protein S9 protein level in iTRAQ114 labelled secreted fraction of drug-susceptible Aspergillus fumigatus KU80 delta-akuB at 0.12 ug/ml after 24 hrs in YPD medium by MS (MS/MS) analysis relative to control; type: functional; in short: as §4
# Aspergillus fumigatus [19] = test: Induction of change in mitochondrial hypoxia responsive domain protein level in iTRAQ-118 labelled cell wall fraction of drug-resistant Aspergillus fumigatus EMFR-S678P at 0.12 ug/ml after 48 hrs in YPD medium by MS (MS/MS) analysis relative to control; type: functional; in short: as §1
structure (smiles),measurement,setting,value
CC[C@H](C)C[C@H](C)CCCCCCCCC(=O)N[C@H]1C[C@@H](O)[C@@H](NCCN)NC(=O)[C@@H]2[C@@H](O)CCN2C(=O)[C@H]([C@H](O)CCN)NC(=O)[C@H]([C@H](O)[C@@H](O)c2ccc(O)cc2)NC(=O)[C@@H]2C[C@@H](O)CN2C(=O)[C@H]([C@@H](C)O)NC1=O [CASPOFUNGIN],Activity,Aspergillus fumigatus [1],inactive
same,fold change (FC),Aspergillus fumigatus [2],-12.1
same,Activity,Aspergillus fumigatus [3],inactive
same,fold change (FC),Aspergillus fumigatus [4],2.8
same,fold change (FC),Aspergillus fumigatus [5],3.9
same,fold change (FC),Aspergillus fumigatus [6],-1.07
same,fold change (FC),Aspergillus fumigatus [7],1.07
same,Activity,Aspergillus fumigatus [8],inactive
same,Activity,Aspergillus fumigatus [9],inactive
same,fold change (FC),Aspergillus fumigatus [10],7.6
same,Activity,Aspergillus fumigatus [11],inactive
same,fold change (FC),Aspergillus fumigatus [12],-1.32
same,fold change (FC),Aspergillus fumigatus [13],-2.1
same,fold change (FC),Aspergillus fumigatus [14],-2.8
same,fold change (FC),Aspergillus fumigatus [15],2.3
same,fold change (FC),Aspergillus fumigatus [16],-2.5
same,fold change (FC),Aspergillus fumigatus [17],-2.6
same,fold change (FC),Aspergillus fumigatus [18],1.1
same,fold change (FC),Aspergillus fumigatus [19],1.07

# Reference: ChEMBL document CHEMBL1687827, “Profiling the Aspergillus fumigatus proteome in response to caspofungin” (2011)
